Experimental data from PMC9989852 (Food and chemical toxicology : an international journal …, 2022).
Several values for one entry are separate records, joined by “and”; a condition that tells them apart may be missing. Identical values can stand only once.

Assays:
[1] = PFAS concentration in pooled urine; assay type: in vivo, B6C3F1 mice; conditions: 5%, dermal, 28 days; 5 pooled samples
Outline: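 Urine was caught in a weigh boat as it was excreted during CO2 euthanasia, about 24 h after the final daily ear dose (25 μl/ear, acetone vehicle; female B6C3F1 mice). The 5 mice per group were pooled, with variable volume. Samples underwent solid-phase extraction and LC/MS/MS, as linear isomer for short-chain analytes and linear plus branched for the comparator. Each group gave a single value without statistics.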

[2] = system: ear pinna; experiment: Ear; assay type: in vivo, B6C3F1 mice; conditions: dermal, 28 days, mice affected of 5
Outline: (§1)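 Female B6C3F1 mice (5/group) received 25 μl/ear on the dorsal ear surfaces daily, with acetone as vehicle. Tissues were formalin-fixed about 24 h after the last dose: liver remainder, half spleen, right kidney and half ear pinna. Sections were paraffin-embedded, cut at 5 μm and stained with H&E. A veterinary pathologist read them per STP guideline and graded 1 (minimal) to 5 (severe) by extent.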

[3] = system: liver (caudate); experiment: Liver gene expression; assay type: in vivo, B6C3F1 mice; conditions: dermal, 28 days
Outline: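 Dosing was daily topical to both dorsal ears (25 μl/ear, acetone vehicle) in female B6C3F1 mice. Liver caudate lobe or half ear pinna was stored in RNAlater and homogenized in RLT buffer. RNA was isolated on RNeasy columns with DNase, and 1–2 μg was reverse-transcribed. TaqMan real-time PCR was read as 2−ΔΔCT vs vehicle, normalized to β-actin. Statistics: ANOVA/Dunnett's, or Kruskal-Wallis/Dunn's for unequal variance.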

[4] = system: kidney, spleen; experiment: Kidney and spleen histopathology after 28-day dermal exposure; assay type: in vivo, B6C3F1 mice; conditions: 1.25–5%, 28 days, data not shown
Outline: as §1

[5] = system: auricular draining lymph nodes (dLNs); experiment: Draining lymph node phenotyping by flow cytometry after 28-day dermal exposure; assay type: in vivo, B6C3F1 mice; conditions: 28 days
Outline: (§2)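 Female B6C3F1 mice (5/group) received 25 μl/ear daily to the dorsal ears in acetone. About 24 h after the last dose, tissues went into RPMI: both auricular dLNs, half spleen and one ear pinna. Single-cell suspensions were acquired on an LSR II, with populations gated per supplemental strategy and FMO gating controls. Results are mean ± SE, n=5, by one-way ANOVA.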

[6] = system: B6C3F1 mice; experiment: Organ weights and body weight after 28-day dermal exposure; assay type: in vivo; conditions: 28 days
[7] = system: spleen; experiment: Spleen phenotyping by flow cytometry after 28-day dermal exposure; assay type: in vivo, B6C3F1 mice; conditions: 28 days
Outline: as §2

## O=C(O)C(F)(F)C(F)(F)C(F)(F)C(F)(F)F [PFPeA, perfluoropentanoic acid]
[1]
  urine PFAS concentration: 5600 µg/mL
[2]; 1.25%
  Ear: Degeneration/regeneration, cartilage, focal, Mild (incidence): 0
  Ear: Fibrosis, dermis, focal, Minimal (incidence): 0
  Ear: Hyperkeratosis, epidermis, focal, Mild (incidence): 0
  Ear: Hyperkeratosis, epidermis, focal, Minimal (incidence): 0
  Ear: Hyperplasia, epidermis, focal, Mild (incidence): 0
  Ear: Hyperplasia, epidermis, focal, Minimal (incidence): 0
  Ear: Inflammation, mixed cell, dermis, Minimal (incidence): 0
  Ear: Inflammation, mononuclear cell, dermis, Minimal (incidence): 0
  Ear: Necrosis, epidermis, multifocal, Minimal (incidence): 0
[2]; 2.5%
  Ear: Degeneration/regeneration, cartilage, focal, Mild (incidence): 0
  Ear: Fibrosis, dermis, focal, Minimal (incidence): 0
  Ear: Hyperkeratosis, epidermis, focal, Mild (incidence): 0
  Ear: Hyperkeratosis, epidermis, focal, Minimal (incidence): 0
  Ear: Hyperplasia, epidermis, focal, Mild (incidence): 0
  Ear: Hyperplasia, epidermis, focal, Minimal (incidence): 4/5 and 4
  Ear: Inflammation, mixed cell, dermis, Minimal (incidence): 2/5 and 2
  Ear: Inflammation, mononuclear cell, dermis, Minimal (incidence): 0
  Ear: Necrosis, epidermis, multifocal, Minimal (incidence): 0
[2]; 5%
  Ear: Degeneration/regeneration, cartilage, focal, Mild (incidence): 0
  Ear: Fibrosis, dermis, focal, Minimal (incidence): 4/5 and 4
  Ear: Hyperkeratosis, epidermis, focal, Mild (incidence): 0
  Ear: Hyperkeratosis, epidermis, focal, Minimal (incidence): 2/5 and 2
  Ear: Hyperplasia, epidermis, focal, Mild (incidence): 3/5 and 3
  Ear: Hyperplasia, epidermis, focal, Minimal (incidence): 2/5 and 2
  Ear: Inflammation, mixed cell, dermis, Minimal (incidence): 4/5 and 4
  Ear: Inflammation, mononuclear cell, dermis, Minimal (incidence): 0
  Ear: Necrosis, epidermis, multifocal, Minimal (incidence): 0
[3]; 2.5%
  liver Pltp gene expression: increase
  liver Pparδ expression: decreasing
  liver Serpine1 gene expression, increase: 8 fold
[3]; 5%
  liver Acox1 gene expression: increase
  liver Cd36 gene expression, increase: 6.5 fold
  liver Ehhadh gene expression, increase: 8.8 fold
  liver Fabp1 gene expression: increased
  liver Pltp gene expression: increase
  liver Pparγ expression: increasing
  liver Pparδ expression: decreasing
  liver Serpine1 gene expression, increase: 11.3 fold
[4]
  microscopic observations in the kidney or the spleen: No PFPeA, PFHxA, or PFHpA-related microscopic observations
[5]; 1.25%
  dLN B-cells cell number: 8.67 ± 0.72 × 10^5
  dLN B-cells frequency: 14.18 ± 0.59%
  dLN CD4^+ cell number: 2.63 ± 0.27 × 10^6
  dLN CD4^+ frequency: 42.52 ± 0.79%
  dLN CD8^+ cell number: 18.60 ± 0.18 × 10^5
  dLN CD8^+ frequency: 30.24 ± 0.44%
  dLN CD11b+ cell number: 7.21 ± 1.61 × 10^4
  dLN CD11b+ frequency: 1.26 ± 0.29%
  dLN CD86 B-cells: 1140.40 ± 46.06 MFI
  dLN CD86 DCs: 42.60 ± 1.44 MFI x 10^2
  dLN Dendritic Cells cell number: 6.24 ± 0.42 × 10^4
  dLN Dendritic Cells frequency: 1.02 ± 0.03%
  dLN Eosinophils cell number: 20.90 ± 7.02 × 10^2
  dLN MHCII B-cells: 105.00 ± 1.83 MFI × 10^2
  dLN NK cell number: 3.23 ± 0.30 × 10^4
  dLN NK frequency: 0.53 ± 0.03%
  dLN Neutrophils cell number: 12.30 ± 1.75 × 10^2
  dLN Total Cellularity: 6.15 ± 0.57 × 10^6
[5]; 2.5%
  dLN B-cells cell number: 12.60 ± 2.36 × 10^5
  dLN B-cells frequency: 15.00 ± 0.92 %
  dLN CD4^+ cell number: 3.34 ± 0.55 × 10^6
  dLN CD4^+ frequency: 39.54 ± 0.62 %
  dLN CD8^+ cell number: 25.00 ± 3.80 × 10^5
  dLN CD8^+ frequency: 29.96 ± 0.86%
  dLN CD11b+ cell number: 17.00 ± 4.33 × 10^4
  dLN CD11b+ frequency: 1.92 ± 0.19%
  dLN CD86 B-cells: 1131.40 ± 96.26 MFI
  dLN CD86 DCs: 40.30 ± 1.05 MFI x 10^2
  dLN Dendritic Cells cell number: 10.40 ± 1.31 × 10^4
  dLN Dendritic Cells frequency: 1.31 ± 0.15%
  dLN Eosinophils cell number: 81.90 ± 15.70 × 10^2
  dLN MHCII B-cells: 115.00 ± 6.25 MFI × 10^2
  dLN NK cell number: 5.52 ± 0.71 × 10^4
  dLN NK frequency: 0.69 ± 0.07%
  dLN Neutrophils cell number: 19.10 ± 3.38 × 10^2
  dLN Total Cellularity: 8.45 ± 1.43 × 10^6
[5]; 5%
  dLN B-cells cell number: 17.00 ± 1.58 × 10^5
  dLN B-cells frequency: 16.22 ± 0.70 %
  dLN CD4^+ cell number: 3.99 ± 0.36 × 10^6
  dLN CD4^+ frequency: 38.02 ± 0.95 %
  dLN CD8^+ cell number: 30.20 ± 0.23 × 10^5
  dLN CD8^+ frequency: 28.88 ± 0.40%
  dLN CD11b+ cell number: 24.00 ± 3.48 × 10^4
  dLN CD11b+ frequency: 2.26 ± 0.17%
  dLN CD86 B-cells: 1188.80 ± 47.41 MFI
  dLN CD86 DCs: 36.80 ± 2.23 MFI x 10^2
  dLN Dendritic Cells cell number: 12.60 ± 1.09 × 10^4
  dLN Dendritic Cells frequency: 1.21 ± 0.08%
  dLN Eosinophils cell number: 140.00 ± 23.00 × 10^2
  dLN MHCII B-cells: 126.00 ± 6.53 MFI × 10^2
  dLN NK cell number: 7.50 ± 0.56 × 10^4
  dLN NK frequency: 0.73 ± 0.05%
  dLN Neutrophils cell number: 22.40 ± 5.58 × 10^2
  dLN Total Cellularity: 10.50 ± 0.93 × 10^6
[6]; 1.25–5%
  body weight or overt signs of toxicity: no changes
[6]; 5%
  Liver weight (% body weight), increase vs vehicle-treated mice: 12%
[7]; 1.25%
  spleen NK cell frequency: increase
[7]; 2.5%
  spleen MFI of CD86 on B-cells: increase
  spleen MFI of MHCII on B-cells: increase
  spleen NK cell frequency: increase
  spleen number of CD4^+ T-cells: significant decrease
  spleen number of CD11b + Ly6C− cells: significant decrease
[7]; 5%
  spleen MFI of CD86 on B-cells: increase
  spleen MFI of MHCII on B-cells: increase
  spleen NK cell frequency: increase
